Experimental findings from ChEMBL document CHEMBL4130398, “Cyperaceae Species Are Potential Sources of Natural Mammalian Arginase Inhibitors with Positive Effects on Vascular Function” (J Nat Prod, 2017) are described below.

The species entered for one test is Bos taurus. As to the kind of experiment: Inhibition of bovine liver arginase assessed as reduction in urea production at 100 uM using L-arginine as substrate after 60 mins in presence of MnCl2 by alpha-isonitrosopropiophenone reagent based spectrophotometric analysis relative to control. The gist of the method:
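Purified bovine liver arginase I (0.025 U/μL in Tris-HCl 50 mM pH 7.5 with 0.1% BSA) with 10 mM MnCl2 cofactor, inhibitor from DMSO stock diluted in water, and L-arginine (0.05 M, pH 9.7). Incubated 60 min at 37 °C. Acid quench, then α-isonitrosopropiophenone at 100 °C for 45 min, A550. Activity relative to solvent control; three experiments in duplicate, mean ± SEM.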

A short description of test [1]: Inhibition of bovine liver arginase assessed as reduction in urea production using L-arginine as substrate after 60 mins in presence of MnCl2 by alpha-isonitrosopropiophenone reagent based spectrophotometric analysis. Also on record: species or system Bos taurus. The gist of the method:
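Purified bovine liver arginase I with MnCl2 (10 mM) in Tris-HCl pH 7.5/BSA buffer, L-arginine substrate (0.05 M, pH 9.7). Inhibitors from 70 mM DMSO stocks, final 0.1–1000 μM in the well. 60 min at 37 °C, then urea read with α-isonitrosopropiophenone at 550 nm. IC50 taken from semilog plots of inhibition relative to solvent control; three experiments in triplicate, mean ± SEM.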

On to `OC[C@H]1O[C@@H](Oc2cc(/C=C/c3ccc(O)cc3)cc(O[C@@H]3O[C@H](CO)[C@@H](O)[C@H](O)[C@H]3O)c2)[C@H](O)[C@@H](O)[C@@H]1O`, for which the inhibition in the test listed under Bos taurus lay within 80 to 90%.

With `Oc1ccc(/C=C/c2cc(O)cc3c2[C@H](c2cc(O)cc(O)c2)[C@@H](c2ccc(O)cc2)O3)cc1`, in the test listed under Bos taurus, the inhibition was 80 to 90%. Besides, the IC50 in test [1] turned out to be 27.8 µM.

In the case of `Oc1ccc([C@H]2c3c(O)cc(O)cc3[C@H]3c4c(cc(O)cc4[C@@H]2O)O[C@H]3c2ccc(O)cc2)cc1`, the inhibition in the test filed under Bos taurus was 80 to 90%. For the same molecule, the IC50 in test [1] was 182 µM.

With `Oc1ccc([C@H]2Oc3cc(O)cc([C@@H]4[C@H](c5cc(O)cc(O)c5)[C@@H](c5ccc(O)cc5)O[C@@H]4c4ccc(O)cc4)c3[C@@H]2c2cc(O)cc3c2[C@@H](c2cc(O)cc(O)c2)[C@H](c2ccc(O)c(O)c2)O3)cc1`, in the test filed under Bos taurus, the inhibition fell in the range of 80 to 90%. Besides, in test [1], the IC50 amounted to 25.3 µM.

As for `Oc1cc(O)cc([C@@H]2c3c(/C=C/c4ccc(O)c(O)c4)cc(O)cc3O[C@H]2c2ccc(O)c(O)c2)c1`, the inhibition in the test listed under Bos taurus lay in the range of 80 to 90%. Besides, the IC50 in test [1] is 22.6 µM.

Turning to `Oc1cc(O)cc(/C=C/c2ccc(O)c(O)c2)c1` [PICEATANNOL], the inhibition in the test filed under Bos taurus was 80 to 90%. Also, in test [1], the IC50 came out at 12.6 µM.

`N=C(NO)NCC[C@H](N)C(=O)O` [NOR-NOHA]: in test [1], the IC50 turned out to be 1.7 µM.

For `Oc1cc(O)cc([C@@H]2[C@@H](c3ccc(O)c(O)c3)c3cc(O)c(O)cc3[C@@H]3c4c(O)cc(O)cc4[C@@H]4c5c(cc(O)cc5[C@H]32)O[C@H]4c2ccc(O)c(O)c2)c1`, the inhibition in the test listed under Bos taurus was in the range of 80 to 90%. In addition, the IC50 in test [1] was 12.2 µM.

`Oc1ccc([C@H]2Oc3cc(O)cc([C@@H]4[C@H](c5cc(O)cc(O)c5)[C@@H](c5ccc(O)cc5)O[C@@H]4c4ccc(O)cc4)c3[C@@H]2c2cc(O)cc3c2[C@@H](c2cc(O)cc(O)c2)[C@H](c2ccc(O)cc2)O3)cc1`: the inhibition in the test listed under Bos taurus fell in the range of 80 to 90%.
